This is an account of results in ChEMBL document CHEMBL1143328, “Determination of 1-aryl-4-propylpiperazine pKa values: the substituent on aryl modulates basicity” (Bioorg Med Chem, 2009).

The nature of this series: Dissociation constant, pKa by potentiometric titration method. In kind it is physicochemical. In a few lines:
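Each compound dissolved in ionic-strength-adjusted water (0.15 M), titrated with 0.5 M KOH up to pH 11. Steps capped at 0.2 pH units; each point recorded once drift fell below 0.002 pH/min. Electrode checked in pH 7.00 buffer and calibrated by blank titration daily.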
By pKa is commonly meant the pH at which an ionisable group is half protonated. With `CCCN1CCN(c2ccccc2C(F)(F)F)CC1`, the pKa turned out to be 8.8.

`CCCN1CCN(c2ccccc2C)CC1` displayed a pKa of 8.39.

`CCCN1CCN(c2ccccc2O)CC1` had a pKa of 8.05.

Regarding `CCCN1CCN(c2ccc([N+](=O)[O-])cc2)CC1`, the pKa stood at 7.59.

Take `CCCN1CCN(c2ccccc2OC)CC1`: the pKa was found to be 8.29.

Compound `CCCN1CCN(c2ccc(O)cc2)CC1` yielded a pKa of 7.92.

For `CCCN1CCN(c2ccccc2)CC1`, the pKa turned out to be 7.96.

On to `CCCN1CCN(c2cccc(C(F)(F)F)c2)CC1`, for which the pKa turned out to be 7.81.

As for `CCCN1CCN(c2ccc(C)cc2)CC1`, the pKa was found to be 7.92.

Regarding `CCCN1CCN(c2ccc(Cl)cc2)CC1`, the pKa was 7.83.

`CCCN1CCN(c2ccccc2C#N)CC1`: the pKa came to 7.92.

As for `CCCN1CCN(c2cccc(C#N)c2)CC1`, the pKa was determined as 7.67.

The compound `CCCN1CCN(c2ccc(OC)cc2)CC1` came in with a pKa of 7.88.

Regarding `CCCN1CCN(c2cccc(OC)c2)CC1`, the pKa is 7.86.

Turning to `CCCN1CCN(c2cccc(C)c2)CC1`, the pKa was 7.83.

In turn, `CCCN1CCN(c2cccc(Cl)c2)CC1` gave a pKa of 7.83.

`CCCN1CCN(c2cccc(O)c2)CC1` yielded a pKa of 7.82.

Regarding `CCCN1CCN(c2cccc([N+](=O)[O-])c2)CC1`, the pKa was 7.7. This pKa and that of the compound before are within 0.2 log units of each other.

Turning to `CCCN1CCN(c2ccc(C(N)=O)cc2)CC1`, the pKa was determined as 7.84.

The compound `CCCN1CCN(c2ccccc2Cl)CC1` gave a pKa of 8.07.

Regarding `CCCN1CCN(c2ccccc2C(N)=O)CC1`, the pKa amounted to 8.14.

`CCCN1CCN(c2ccc(C#N)cc2)CC1` came in with a pKa of 7.78.

Compound `CCCN1CCN(c2cccc(C(N)=O)c2)CC1` had a pKa of 7.76.

For `CCCN1CCN(c2ccc(C(F)(F)F)cc2)CC1`, the pKa amounted to 7.84.

`CCCN1CCN(c2ccccc2[N+](=O)[O-])CC1` came in with a pKa of 7.94.
